Measured values: ChEMBL document CHEMBL4411332, “Deciphering the Role of Intramolecular Networking in Cholic Acid-Peptide Conjugates on the Lipopolysaccharide Surface in Combating Gram-Negative Bacterial Infections” (J Med Chem, 2019)
Values after ≈ are worked out from the molar mass of the structure shown. Active and inactive are the calls of the source. The calls are words filed in the database; no cut-off is given here.

Experiments:
Escherichia coli [1] = assay: Bactericidal activity against stationary form of Escherichia coli assessed as reduction in colony forming units by fluorescent based time-kill assay; assay type: functional, organism-based
Escherichia coli [2] = assay: Bactericidal activity against persistent form of Escherichia coli assessed as reduction in colony forming units by fluorescent based time-kill assay; assay type: functional, organism-based
Escherichia coli [3] = assay: Antibacterial activity against Escherichia coli isolate 6/23 infected in wound areas of BALB/c mouse assessed as reduction in colony forming units at 40 mg/kg dosed thrice daily for 4 days starting 6 hrs post infection and measured on day 5; assay type: functional, organism-based
Escherichia coli [4] = assay: Antibacterial activity against Escherichia coli by broth dilution assay; assay type: functional
Method in brief: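 MIC99 by broth-dilution assay; antibacterial and culture details are in the Supporting Information.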

| MIC99 (Escherichia coli [4]) | SMILES | Activity (Escherichia coli [1]) | Activity (Escherichia coli [2]) | Activity (Escherichia coli [3]) |
| --- | --- | --- | --- | --- |
|  | CC1(C)S[C@@H]2[C@H](NC(=O)[C@H](N)c3ccccc3)C(=O)N2[C@H]1C(=O)O | inactive | inactive | inactive |
| 8 to 128 µM (≈ 6.73 to 108 µg/mL) | C[C@H](CCC(=O)OCc1ccccc1)[C@H]1CC[C@H]2[C@@H]3[C@H](OC(=O)CNC(=O)CN)C[C@@H]4C[C@H](OC(=O)CNC(=O)CN)CC[C@]4(C)[C@H]3C[C@H](OC(=O)CNC(=O)CN)[C@]12C |  |  |  |
| inactive | C[C@H](CCC(=O)OCc1ccccc1)[C@H]1CC[C@H]2[C@@H]3[C@H](OC(=O)CNC(=O)[C@@H](N)Cc4ccccc4)C[C@@H]4C[C@H](OC(=O)CNC(=O)[C@@H](N)Cc5ccccc5)CC[C@]4(C)[C@H]3C[C@H](OC(=O)CNC(=O)[C@@H](N)Cc3ccccc3)[C@]12C |  |  |  |
